Measurements as given in ChEMBL document CHEMBL4145691, “Metalloporphyrin-Catalyzed Oxidation of Sunitinib and Pazopanib, Two Anticancer Tyrosine Kinase Inhibitors: Evidence for New Potentially Toxic Metabolites” (J Med Chem, 2018).

Tests used:
[1] = Retention time of the compound in human liver microsomes by UHPLC-MS analysis; assay type: ADME, microsome
Summary of the method: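 Human liver microsomes (final 0.5 mg/mL protein) with NADPH regenerating system in 0.1 M phosphate pH 7.4, pre-incubated 5 min at 37 °C. Stopped with acetonitrile, centrifuged, filtered, supernatant analysed by UHPLC-MS (ESI+, full scan/MRM). No-NADPH negative control.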

[2] = Drug level using sunitinib assessed as compound formation in presence of KHSO5 and Mn(III)TDCPP/Cl by NMR and mass spectrometry; assay type: physicochemical
Summary of the method: (§1)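 Biomimetic oxidation catalysed by Mn(III)-porphyrin with water-soluble oxygen donor (KHSO5 or MMPP), run in biphasic water/organic medium with a quaternary ammonium salt as phase-transfer catalyst. Products identified by NMR and mass spectrometry.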

[3] = Retention time of the compound in presence of KHSO5 and Mn(III)TDCPP/Cl by UHPLC-MS analysis; assay type: physicochemical
Summary of the method: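 Sunitinib oxidation mixture run by UHPLC-MS at 0.4 mL/min and 30 °C. Eluents: 5 mM ammonium formate pH 3.2, and 0.1% formic acid in acetonitrile. Gradient 5→35% B by 3.5 min, held to 5.5 min, then 95% by 6.5 min. ESI+, full scan m/z 200–500 plus MRM.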

[4] = Retention time of the compound in presence of MMPP and Mn(III)TDCPP/Cl by UHPLC-MS analysis; assay type: physicochemical
Summary of the method: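 Pazopanib oxidation mixture run by UHPLC-MS at 0.4 mL/min and 30 °C. Eluents: 5 mM ammonium formate pH 3.2, and 0.1% formic acid in acetonitrile. ESI+, full scan m/z 200–520 plus MRM.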

[5] = Drug level using pazopanib assessed as compound formation in presence of MMPP and Mn(III)TDCPP/Cl by NMR and mass spectrometry; assay type: physicochemical; summary of the method: as §1

Retention_time [1] [min]	Product formation [2]	Retention_time [4] [min]	Product formation [5]	Structure (SMILES)	also measured
4.36	Active			CCN(CC)CCNC(=O)c1c(CO)[nH]c(/C=C2\C(=O)Nc3ccc(F)cc32)c1C	Retention_time [3]: 4.36 min
		3.63	Active	Cc1ccc(Nc2ncc(Cl)c(N(C)c3ccc4c(C=O)n(C)nc4c3)n2)cc1S(N)(=O)=O	
4.36	Active			CCN(CC)CCNC(=O)c1c(C=O)[nH]c(/C=C2\C(=O)Nc3ccc(F)cc32)c1C	Retention_time [3]: 4.36 min
			Active	CC(=O)OCc1c2ccc(N(C)c3ccnc(Nc4ccc(C)c(S(N)(=O)=O)c4)n3)cc2nn1C	

Further lines, the molecule ahead of its results:

Structure (SMILES)	Retention_time [1] [min]	Product formation [2]	Retention_time [4] [min]	Product formation [5]	also measured
CCN(CC)CCNC(=O)c1c(/C=N/OC)[nH]c(/C=C2\C(=O)Nc3ccc(F)cc32)c1C	4.74				Retention_time [3]: 4.77 min
CCN(CC)CCNC(=O)c1c(COC)[nH]c(/C=C2\C(=O)Nc3ccc(F)cc32)c1C		Active			Retention time [3]: 4.56 min
CO/N=C/c1c2ccc(N(C)c3ccnc(Nc4ccc(C)c(S(N)(=O)=O)c4)n3)cc2nn1C				Active	Retention time [4]: 2.96 to 3.11 min
Cc1ccc(Nc2ncc(Cl)c(N(C)c3ccc4c(C)n(C)nc4c3)n2)cc1S(N)(=O)=O	3.54		3.55	Active	
Cc1ccc(Nc2ncc(Cl)c(N(C)c3ccc4c(CO)n(C)nc4c3)n2)cc1S(N)(=O)=O			3.32	Active	
Cc1ccc(Nc2nccc(N(C)c3ccc4c(CO)n(C)nc4c3)n2)cc1S(N)(=O)=O			2.56	Active	
CC[N+]([O-])(CC)CCNC(=O)c1c(C)[nH]c(/C=C2\C(=O)Nc3ccc(F)cc32)c1C		Active			
Cc1ccc(Nc2nccc(N(C)c3ccc4c(C=O)n(C)nc4c3)n2)cc1S(N)(=O)=O	2.84		2.82	Active	
